# sdo1 growth: growth rescue of sdo1-depleted yeast, primary screen, S. cerevisiae, bone marrow failure model; 0.21% of 140,000 active; S. cerevisiae sdo1-depleted JHY4D growth rescue, OD600 30 h; hits give high values; pdr5 snq2 efflux-pump mutant strain; z-score at 10 µM; AID 817, 2007;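 active = z-score above 3 at both the 24 hr and the 30 hr optical density reads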;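 note: z-score against mean and SD of all compound wells on the same plate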
# APP 5'UTR act: activators of APP 5'UTR luciferase reporter, primary screen, SH-SY5Y cells; SH-SY5Y APP 5'UTR luciferase reporter, luminescence; zero percent = DMSO vehicle wells; activation, % at 2 µM; 1% of 190,000 active; AID 1276, 2008;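 active = activation above a set limit, based on mean plus 3 SD of controls, cut at about 140% in these data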
# NF-kB neuron act: activators of NF-kB expression in neurons, primary screen, cell-based, HTS; human neuronal cells, NF-kB reporter expression; hits give high values; fold change at 12.5 µM; 1.6% of 190,000 active; AID 1239, 2008; in the data active = fold change above about 3.3
# FLuc inh counter: firefly luciferase enzyme inhibitors, primary screen, artefact control for luciferase-based inhibitor screens, biochemical, luminescence, ATPLite. Luciferin 4-monooxygenase (Photinus pyralis), P08659. 10 min. inhibition, % at 10 µM. 1.5% of 200,000 active. AID 1006, 2008;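 active = inhibition above about 50% when tested at 10 µM, limit read from the data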
# Target sequence (P08659 whole entry, looked up): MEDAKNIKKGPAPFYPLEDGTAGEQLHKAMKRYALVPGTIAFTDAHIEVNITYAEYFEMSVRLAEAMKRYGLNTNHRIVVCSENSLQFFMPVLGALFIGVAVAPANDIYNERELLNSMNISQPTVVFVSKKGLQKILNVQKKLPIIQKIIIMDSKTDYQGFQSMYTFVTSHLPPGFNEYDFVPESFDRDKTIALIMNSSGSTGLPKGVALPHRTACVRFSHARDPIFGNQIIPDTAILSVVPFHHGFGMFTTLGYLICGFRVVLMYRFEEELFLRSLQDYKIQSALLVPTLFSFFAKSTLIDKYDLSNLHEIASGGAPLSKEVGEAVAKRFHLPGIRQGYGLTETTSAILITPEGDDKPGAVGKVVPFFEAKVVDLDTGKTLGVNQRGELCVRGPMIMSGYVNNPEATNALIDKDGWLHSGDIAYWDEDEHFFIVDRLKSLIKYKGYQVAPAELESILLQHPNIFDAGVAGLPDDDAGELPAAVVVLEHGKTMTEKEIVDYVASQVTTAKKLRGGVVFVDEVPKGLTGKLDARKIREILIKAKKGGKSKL
# STAT1 activator: STAT1 signaling activators, primary screen, cell-based, HTS, luciferase reporter. AID 932, 2007. NIH 3T3 STAT1-luciferase reporter, IFN-gamma, luminescence; 100% = IFN-gamma alone, no compound. activation (% of control), % at 5.5 µM. 2.6% of 200,000 active;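 active = activation above the screen-wide mean activation plus 3 SD, cut at about 130% in these data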;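 note: raw ratio to IFN-gamma control signal so 100% means no change and 0% no light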
# FLuc stim CS: FLuc activators, initial screening, artefact control for FLuc-dependent activation tests, biochemical, ATPlite luminescence; AID 1027, 2008; 200,000 tested, under 10 active; ATPlite luciferase biochemical, 10 min; 0 = ATP-free wells, 1 = DMSO control; activation factor at 10 µM;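 active = luciferase activation factor, scaled between plate controls, of at least 2 with compound at 10 µM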
#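 test system = cell-free luciferase reagent | medium = PBS as buffer for the ATP substrate | dosing = test compounds dosed from 2 mM stocks in 100% DMSO | incubation = 10 min at ambient temperature | detection = luminescence measurement of luciferase light output | benchmarks = low control with PBS replacing ATP, high control enzyme plus ATP without compound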
# STAT1 activ conf: STAT1 signaling activators, confirmation, cell-based, HTS, luciferase reporter. shares compounds with STAT1 activator. NIH 3T3 STAT1-luciferase reporter, IFN-gamma potentiation, luminescence; 100% = IFN-gamma EC80 alone, no compound. activation (% of control), % at 5.7 µM. 97% of 1,200 active. AID 1262, 2008;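 active = activation above a set limit carried over from the earlier primary STAT1 screen, cut at about 140% in these data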;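 note: simple ratio to median IFN-gamma plus DMSO wells so 0% means no light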
# NFkB act STAT1ct: NF-kB reporter activators, TNF-alpha stimulated, counter-screen for STAT1 activator project, cell-based, HEK293T, luciferase luminescence | AID 1306, 2008 | activation (% of control), % at 5.7 µM | 100% = TNF-alpha with vehicle only | 43% of 1,200 active | shares compounds with STAT1 activator;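 active = activation above the mean of solvent-only control wells plus 3 SD, set per campaign, cut at about 130% in these data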;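 note: TNF-alpha given at a submaximal dose yielding about 80% of full reporter signal; values are well signal over median control so 100% means no change and 0% no light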
# STAT3 act STAT1c: STAT3 reporter activation by STAT1 hits, confirmation, counter-screen for STAT1 activator project, U3A cells, luciferase, luminescence; shares compounds with STAT1 activator; IL-6; cells lack STAT1; 100 = IL-6 alone, no compound effect; activation (% of control), % at 5.7 µM; 46% of 1,200 active;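 active = activation above the solvent-only control well mean plus 3 SD, set per plate batch, cut at about 110% in these data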;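 note: 0% = no luminescence and 100% = median IL-6 plus DMSO wells; higher means more STAT3 reporter activation so hits are non-selective activators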
# Numbers without * were called inactive; / = not tested or not shown. Compounds with a hit are over-represented: about 4.3% of the library has one in this group of screens.
SMILES,sdo1 growth,APP 5'UTR act,NF-kB neuron act,FLuc inh counter,STAT1 activator,FLuc stim CS,STAT1 activ conf,NFkB act STAT1ct,STAT3 act STAT1c
Cc1ccccc1NC(=O)C(=O)c1cn(C)c2ccccc12,/,52,2,8,128,0.9,/,/,/
CCN(CC)c1ccc(NC(=O)c2ccccc2F)cc1,-0.41,111,6.1*,47,164*,0.5,192*,124,96
O=[N+]([O-])c1cccc(-c2cn3ccccc3n2)c1,/,118,5.5*,28,153*,0.7,206*,141*,115*
CCOc1ccccc1NC(=O)C1CCN(C(=O)Cc2ccccc2)CC1,/,0,0.94,-9,104,1.1,/,/,/
Cc1ccc2nc(-c3ccc(SCC(=O)O)nc3)[nH]c2c1,1.4,13,0.74,43,96,0.6,/,/,/
C=CCNCCOCCOc1ccccc1-c1ccccc1,/,2,1,4,94,1,/,/,/
CCn1cc(/C=N/O)c(C)n1,0.83,-17,1.2,0,98,1,/,/,/
COc1ccc(CNC(=O)c2ccc(C(C)C)cc2)cc1,/,132,3.7*,6,151*,0.9,177*,144*,128*
CCOC(=O)c1sc(NC(=O)Nc2ccc(F)cc2)nc1C,-0.21,121,5.3*,59*,160*,0.4,236*,135*,112*
Cc1nn(-c2ccccc2)c(N)c1N=Nc1ccc(Cl)cc1,-1.1,108,4.5*,-3,155*,1,183*,129,108
CCOC(=O)CC(=O)Nc1nnc(C(C)C)s1,0.42,-4,1.2,-6,152*,1.1,112,103,102
N#CCOc1ccc2oc(-c3ccco3)cc(=O)c2c1,/,20,1.4,3,121,1,/,/,/
O=C(CN1CCOCC1)Nc1ncc(Cc2cccc(Cl)c2Cl)s1,-1.5,-5,0.88,-5,103,1,/,/,/
Cc1nc(NC(=O)c2ccc3c(c2)OCO3)ccc1Br,/,106,4*,28,156*,0.7,169*,127,97
COc1ccc(C2NC(=O)CS2)cc1OC (configuration not stated),0.73,4,0.97,-12,105,1.1,/,/,/
CC(=O)c1ccc(NC(=O)c2noc3c2CCCCC3)cc1,-0.46,161*,5*,8,151*,0.9,223*,129,102
Cn1ccsc1=NC(=O)c1ccc(Cl)cc1,/,113,2.7,20,156*,0.8,166*,130,118*
CCCCNc1ncnc2c1cnn2-c1ccc(Cl)cc1,-1.7,-33,7.2*,17,158*,0.8,249*,140*,106
Cc1ccc(-c2nc3cc(NC(=O)C(C)C)ccc3o2)cc1C,-1.6,160*,0.98,56*,195*,0.4,272*,93,73
Cc1cccc(C)c1NC(=O)CNc1ncnc2sc(C)c(C)c12,0.53,-11,1.6,-1,105,1,/,/,/
CN(C)S(=O)(=O)c1ccc(Nc2ccc(-c3ccc4c(c3)OCCO4)nn2)cc1,0.28,20,1.2,18,97,0.8,/,/,/
COc1ccc(-c2csc(NC(=O)c3ccco3)n2)cc1,-0.28,137*,4.2*,16,153*,0.8,164*,127,99
Cc1nnc(SCC(=O)Nc2ccc(-c3nc4ccccc4s3)cc2)s1,2,158*,5.6*,80*,156*,0.2,243*,109,86
N#CC1(c2ccc(NC(=O)c3ccccc3F)cc2)CCCC1,0.12,145*,11*,64*,161*,0.4,228*,133,104
O=C(Nc1ccc(-c2noc(-c3cccs3)n2)cc1)c1cccnc1,-2.1,110,3.8*,4,157*,1,197*,136*,109
SMILES,sdo1 growth,APP 5'UTR act,NF-kB neuron act,FLuc inh counter,STAT1 activator,FLuc stim CS,STAT1 activ conf,NFkB act STAT1ct,STAT3 act STAT1c
CCOc1ccc(NC(=O)CN2C(=O)NC(CCSC)C2=O)cc1 (configuration not stated),/,-6,1.1,0,106,1,/,/,/
COc1cc(/C=N/Nc2nc3ccccc3o2)cc(OC)c1O,0.47,18,0.93,13,101,0.9,/,/,/
C/C(=N\NC(=O)c1nn(C)cc1Cl)c1ccncc1,0.95,0,1.4,0,107,1,/,/,/
O=S(=O)(/C=C/c1ccccc1)N1CCN(Cc2ccccc2)CC1,/,6,1,-6,101,1.1,/,/,/
CCOc1cnc(-c2c(-c3c(Cl)cccc3Cl)noc2C)o1,/,6,1,-2,92,1,/,/,/
CCN(CC(=O)Nc1cccc(C(C)=O)c1)S(=O)(=O)c1ccccc1,/,10,0.92,1,93,1,/,/,/
CCOC(=O)N/C(N)=N/c1nc2ccccc2s1,0.13,199*,7*,40,166*,0.6,210*,125,99
Cc1nc(NC(=O)c2cc3c(C)nn(-c4ccccc4)c3s2)sc1C(=O)Nc1ccccc1,-0.46,-16,1.5,-7,99,1.1,/,/,/
Cc1csc2nc(CSc3ccc(Cl)cc3)cn12,-1,149*,6*,21,153*,0.8,198*,135*,109
COc1ccc(C2CC(c3ccc4ccccc4c3)=NN2C(=O)COC(=O)C2CCC(=O)N2)cc1 (configuration not stated),/,258*,1.6,-2,183*,1,247*,148*,129*
COc1c(Cl)cc(Cl)cc1/C=N/n1cnnc1,-0.36,-55,0.9,-8,105,1.1,/,/,/
C/C(=N\Nc1nc2ccccc2s1)c1cccs1,-1.9,177*,4.2*,61*,164*,0.4,249*,121,160*
